# Measured values from different studies.
# Compare with care: the assays were run in different laboratories.
SMILES,organism,assay,system,quantity,value
Cc1c(CN(C)C(=O)/C=C/c2cnc3c(c2)CC(CCN)C(=O)N3)oc2ccccc12.Cl (centres unmarked),Enterobacter cloacae,"microbial growth, broth dilution",,MIC,8 µg/mL
C/C=C(\C)c1cc(OC(=O)c2c(C)c(Cl)c(O)c(Cl)c2O)c(C)c(O)c1C(=O)O,Enterococcus gallinarum,"microbial growth, broth dilution",GALLINARUM,MIC,64 µg/mL
C/C(=C\c1ccc(C#N)cc1)C(=O)Nc1ccc(C(=O)N[C@@H](CC(N)=O)C(=O)Nc2ccc(C(=O)Nc3ccc(C(=O)Nc4ccc(C(=O)O)cc4)c(O)c3OC(C)C)cc2)cc1,Serratia marcescens,microbial growth,DSM30121,MIC,> 64 µg/mL
CC(C)OCCNc1nc(Cl)c2c(c1O)C(=O)C1=C(O)[C@]3(O)C(=O)C(C(N)=O)=C(O)[C@@H](N(C)C)[C@@H]3C[C@@H]1C2.Cl.Cl.Cl,Enterobacter cloacae,"microbial growth, broth dilution",ATCC13047,MIC,32 µg/mL
CCCC[C@H]1CN(CCCC[C@H]2CNC(=N)N2CCc2cccc(C(F)(F)F)c2)C(=N)N1CCCCC1CCCCC1,Enterobacter cloacae,microbial killing,,MBC,4.2 µM
CO[C@@H](C(N)=O)[C@H](NC(=O)c1ccc(NC(=O)c2ccc(C#N)cc2)cc1)C(=O)Nc1ccc(C(=O)Nc2ccc(C(=O)Nc3ccc(C(=O)O)cc3)c(O)c2OC(C)C)cc1,Serratia marcescens,microbial growth,DSM30121,MIC,> 64 µg/mL
CN(C)[C@@H]1C(O)=C(C(N)=O)C(=O)[C@@]2(O)C(O)=C3C(=O)c4c(O)c(N)nc(F)c4C[C@H]3C[C@@H]12.Cl.Cl,Enterobacter cloacae,"microbial growth, broth dilution",ATCC13047,MIC,0.5 µg/mL
CN[C@H](CC(C)C)C(=O)N[C@H]1C(=O)N[C@@H](CC(N)=O)C(=O)N[C@H]2C(=O)N[C@H]3C(=O)N[C@H](C(=O)N[C@H](C(=O)O)c4cc(O)cc(O)c4-c4cc3ccc4O)[C@H](O)c3ccc(c(Cl)c3)Oc3cc2cc(c3O[C@@H]2O[C@H](CO)[C@@H](O)[C@H](O)[C@H]2O[C@H]2C[C@](C)(N)[C@H](O)[C@H](C)O2)Oc2ccc(cc2Cl)[C@H]1O,Enterococcus gallinarum,"microbial growth, broth dilution",GALLINARUM,MIC,4 µg/mL
CCCNc1nc(N(C)C)c2c(c1O)C(=O)C1=C(O)[C@]3(O)C(=O)C(C(N)=O)=C(O)[C@@H](N(C)C)[C@@H]3C[C@@H]1C2.Cl.Cl,Enterobacter cloacae,"microbial growth, broth dilution",ATCC13047,MIC,> 32 µg/mL
C/C=C(\C)c1cc(O)c(C)c(OC(=O)c2c(C)c(Cl)c(O)c(Cl)c2O)c1,Enterococcus gallinarum,"microbial growth, broth dilution",GALLINARUM,MIC,8 µg/mL
CC(C)Oc1c(NC(=O)c2ccc(NC(=O)[C@H](CC(N)=O)NC(=O)c3ccc(NC(=O)c4ccc(C#N)cn4)cc3)cc2)ccc(C(=O)Nc2ccc(C(=O)O)cc2)c1O,Enterobacter cloacae,microbial growth,DSM30054,MIC,> 64 µg/mL
